Assay results collected from several papers.
Protocols differ between the studies behind these lines.
Target: Phosphorylase b kinase gamma catalytic chain, skeletal muscle/heart isoform (PHKG1, Homo sapiens, UniProt Q16816)

Structure (SMILES) | test | conditions | measurement | value
COc1cc(Nc2ncc(F)c(Nc3ccc4c(n3)NC(=O)C(C)(C)O4)n2)cc(OC)c1OC | binding | 10 µM | inhibition | 29%
Nc1ncc(-c2nc(N3CCOCC3)nc(N3CCOCC3)n2)c(C(F)F)n1 | binding, competition with immobilised ligand | 10 µM | remaining binding | 94%
Cn1cc(-c2cccc(N3CCc4c(sc5c4CC(C)(C)C5)C3=O)c2CO)cc(Nc2ccncn2)c1=O | enzyme activity, inhibitor | 1 µM | inhibition | 6%
COc1ncccc1-c1cnn2ccc(N3CCN(C(=O)OC(C)C)CC3)nc12 | binding, competition with immobilised ligand | 1 µM | remaining binding | 100%
O=c1[nH]c2ccccc2n1C1CCN(Cc2ccc(-c3[nH]c4cc5ncnc5cc4nc3-c3ccccc3)cc2)CC1 | cell-free assay | 0.5 µM | remaining signal | 106%
Cn1cc(-c2cc(F)cc(N3CCn4c(cc5c4CCCC5)C3=O)c2CO)cc(Nc2ccc(N3CCN(C4COC4)CC3)cn2)c1=O | enzyme activity, inhibitor | 0.1 µM | inhibition | 6%
Cn1cncc1[C@@](O)(COc1ccc(C#N)cc1-c1ccc(OC(F)(F)F)cc1)c1ccc(C#N)cc1 | cell-free assay, competition with immobilised ligand | 1 µM | remaining binding | 95%
Cc1nn(C)cc1-c1nc2c(N3CCN(Cc4ccc(Cl)cc4)CC3)c(Cl)cnc2[nH]1 | binding, competition with immobilised ligand | 1 µM | remaining binding | 100%
N#CC1(c2ccccn2)CCN(Cc2cc(C(=O)O)c(=O)n3ccccc23)CC1 | cell-free assay, competition with immobilised ligand | 1 µM | remaining binding | 100%
CC(C)(C)c1cc(C=C(C#N)C#N)cc(Br)c1O | enzyme activity, inhibitor | 0.5 µM | remaining activity | 96.7%
